Assay results reported in ChEMBL document CHEMBL4270633, “Discovery of novel vinyl sulfone derivatives as anti-tumor agents with microtubule polymerization inhibitory and vascular disrupting activities” (Eur J Med Chem, 2018).
Values belong to the molecule of their own block, whether it stands above or below them. Calls of active or inactive are those of the source. No cut-off for these calls is given here.

Tests used:
K562 [1] = assay: Antiproliferative activity against human K562 cells after 72 hrs by MTT assay; format: functional, cell-based; conditions: K562, 72 h
Method in brief: (§1)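 Cells seeded and held 24 h at 37 °C, 5% CO2, then exposed to a concentration series in medium with 0.1% DMSO for 72 h. MTT (5 mg/mL in PBS) added for 4 h and OD read at 490 nm. IC50 taken from dose-response curves; mean ± SD of at least three independent experiments.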

HepG2 = assay: Antiproliferative activity against human HepG2 cells after 72 hrs by MTT assay; format: functional, cell-based; conditions: HepG2, 72 h; method in brief: as §1
A549 = assay: Antiproliferative activity against human A549 cells after 72 hrs by MTT assay; format: functional, cell-based; conditions: A549, 72 h; method in brief: as §1
K562 [2] = assay: Antiproliferative activity against human K562 cells at 1 uM after 72 hrs by MTT assay; format: functional, cell-based
K562 [3] = assay: Antiproliferative activity against human K562 cells at 0.1 uM after 72 hrs by MTT assay relative to control; format: functional
[4] = Inhibition of porcine brain tubulin polymerization after 30 mins by spectrophotometric method; design: species or system Sus scrofa
Method in brief: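 Purified tubulin (2 mg/mL) in PEM buffer (80 mM PIPES pH 6.9, 0.5 mM EGTA, 2 mM MgCl2, 15% glycerol), preincubated on ice with compound or DMSO vehicle, then GTP added. Absorbance at 340 nm followed at 37 °C for 30 min. IC50 derived from area under the polymerization curve.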

H22 [5] = assay: Antitumor activity against mouse H22 cells implanted in ICR mouse assessed as tumor growth inhibition at 8 mg/kg, iv administered once in 2 days for 21 days relative to control; format: functional; conditions: read-out: TGI
Method in brief: (§2)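 Male ICR mice, five weeks old, inoculated s.c. in the right flank with 1 × 10^6 H22 cells. After one day, randomized into groups of six. Given i.v. 15 or 30 mg/kg daily for 21 days in 10% DMF/2% Tween 80/88% saline, or 8 mg/kg every 2 days; vehicle control given i.v. Tumors excised and weighed; inhibition (%) = (1 − treated/control mean tumor weight) × 100.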

Mus musculus [6] = assay: Toxicity in ICR mouse implanted with mouse H22 cells assessed as decrease in body weight at 8 mg/kg, iv administered once in 2 days for 21 days; format: organism-based; conditions: in vivo
Method in brief: (§3)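 H22 s.c. allograft in male ICR mice, groups of six. Dosing i.v. at 15 or 30 mg/kg once daily for 21 days (10% DMF/2% Tween 80/88% saline), or 8 mg/kg once every 2 days. Body weight recorded every 2 days.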

K562 [7] = assay: Disruption of microtubule network in human K562 cells after 24 hrs by DAPI staining based immunofluorescent microscopic method; format: cell-based
Method in brief: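 K562 cells exposed for 24 h to 0.1% DMSO vehicle or to 0.05, 0.10, 0.20 µM or 0.005, 0.010, 0.020 µM. Fixed in 4% paraformaldehyde, blocked with goat serum 20 min at room temperature, then anti-α-tubulin antibody 2 h at 37 °C. Fluorescent antibody staining, DAPI nuclear counterstain, fluorescence microscopy.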

K562 [8] = assay: Cell cycle arrest in human K562 cells assessed as accumulation at G1 phase at 0.05 uM after 48 hrs by propidium iodide staining based flow cytometry (reference value: 60.77%); format: functional
K562 [9] = assay: Cell cycle arrest in human K562 cells assessed as accumulation at S phase at 0.05 uM after 48 hrs by propidium iodide staining based flow cytometry (reference value: 30.13%); format: functional
K562 [10] = assay: Cell cycle arrest in human K562 cells assessed as accumulation at G2 phase at 0.05 uM after 48 hrs by propidium iodide staining based flow cytometry (reference value: 9.1%); format: functional
K562 [11] = assay: Cell cycle arrest in human K562 cells assessed as accumulation at G1 phase at 0.1 uM after 48 hrs by propidium iodide staining based flow cytometry (reference value: 60.77%); format: functional
K562 [12] = assay: Cell cycle arrest in human K562 cells assessed as accumulation at S phase at 0.1 uM after 48 hrs by propidium iodide staining based flow cytometry (reference value: 30.13%); format: functional
K562 [13] = assay: Cell cycle arrest in human K562 cells assessed as accumulation at G2 phase at 0.1 uM after 48 hrs by propidium iodide staining based flow cytometry (reference value: 9.1%); format: functional
K562 [14] = assay: Cell cycle arrest in human K562 cells assessed as accumulation at G1 phase at 0.2 uM after 48 hrs by propidium iodide staining based flow cytometry (reference value: 60.77%); format: functional
K562 [15] = assay: Cell cycle arrest in human K562 cells assessed as accumulation at S phase at 0.2 uM after 48 hrs by propidium iodide staining based flow cytometry (reference value: 30.13%); format: functional
K562 [16] = assay: Cell cycle arrest in human K562 cells assessed as accumulation at G2 phase at 0.2 uM after 48 hrs by propidium iodide staining based flow cytometry (reference value: 9.1%); format: functional
K562 [17] = assay: Cell cycle arrest in human K562 cells assessed as accumulation at G2/M phase after 48 hrs by propidium iodide staining based flow cytometry; format: functional
K562 [18] = assay: Induction of apoptosis in human K562 cells at 0.05 uM after 48 hrs by Annexin V-FITC/propidium iodide staining based flow cytometry (reference value: 1.46%); format: functional
Method in brief: (§4)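 K562 cells treated 48 h at 0, 0.05, 0.1, 0.2 µM or 0, 0.005, 0.010, 0.020 µM. Washed in PBS, resuspended in Annexin V binding buffer and stained 15 min in the dark. Early plus late apoptotic fractions quantified by flow-cytometric quadrant analysis.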

K562 [19] = assay: Induction of apoptosis in human K562 cells at 0.1 uM after 48 hrs by Annexin V-FITC/propidium iodide staining based flow cytometry (reference value: 1.46%); format: functional; method in brief: as §4
K562 [20] = assay: Induction of apoptosis in human K562 cells at 0.2 uM after 48 hrs by Annexin V-FITC/propidium iodide staining based flow cytometry (reference value: 1.46%); format: functional; method in brief: as §4
K562 [21] = assay: Induction of apoptosis in human K562 cells after 48 hrs by Annexin V-FITC/propidium iodide staining based flow cytometry; format: functional, cell-based; method in brief: as §4
HUVEC [22] = assay: Antivascular activity against HUVEC assessed as reduction in wound closure after 24 hrs by phase contrast microscopic method; format: functional, cell-based; conditions: Homo sapiens
Method in brief: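 Scratch wounds made with a sterile 200 µL pipette tip, then treated at 0.05, 0.10, 0.20 µM or 0.005, 0.010, 0.020 µM. Phase-contrast images taken at 0 h and 24 h after treatment.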

HUVEC [23] = assay: Antivascular activity against HUVEC assessed as reduction in tube formation at 005 to 0.2 uM after 6 hrs by inverted microscopic based matrigel method; format: functional, cell-based; conditions: Homo sapiens
Method in brief: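 Matrigel thawed at 4 °C overnight and polymerized 30 min at 37 °C. HUVECs in DMEM seeded at 50,000 cells/well, then exposed to compound or vehicle for 6 h at 37 °C. Tube morphology examined by inverted microscopy.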

H22 [24] = assay: Antitumor activity against mouse H22 cells implanted in ICR mouse assessed as tumor growth inhibition at 15 mg/kg, iv administered once daily for 21 consecutive days relative to control; format: functional; conditions: read-out: TGI; method in brief: as §2
H22 [25] = assay: Antitumor activity against mouse H22 cells implanted in ICR mouse assessed as tumor growth inhibition at 30 mg/kg, iv administered once daily for 21 consecutive days relative to control; format: functional; conditions: read-out: TGI; method in brief: as §2
Mus musculus [26] = assay: Toxicity in ICR mouse implanted with mouse H22 cells assessed as decrease in body weight at 15 to 30 mg/kg, iv administered once daily for 21 consecutive days; format: organism-based; conditions: in vivo; method in brief: as §3
H22 [27] = assay: Antitumor activity against mouse H22 cells implanted in ICR mouse assessed as tumor growth inhibition administered iv once daily for 21 consecutive days; format: functional, organism-based; method in brief: as §2

IC50 (K562 [1]): 0.58 µM | IC50 (HepG2): 0.71 µM | IC50 (A549): 2.73 µM
SMILES: COc1ccc(/C=C(\C)S(=O)(=O)c2cc(OC)c(OC)c(OC)c2)cc1O

IC50 (K562 [1]): 0.746 µM | IC50 (HepG2): 0.753 µM | IC50 (A549): 2.35 µM
SMILES: COc1ccc(/C=C/[S+]([O-])c2cc(OC)c(OC)c(OC)c2)cc1N (stereo not given)

IC50 (K562 [1]): > 1 µM | IC50 (HepG2): > 1 µM | IC50 (A549): > 5 µM
SMILES: COc1ccc(/C=C(\Cl)S(=O)(=O)c2cc(OC)c(OC)c(OC)c2)cc1O

SMILES: COc1cc(S(=O)(=O)/C=C/c2ccc(F)cc2)cc(OC)c1OC
Activity (K562 [2]): Active | Activity (K562 [3]): Active

IC50 (K562 [1]): 0.219 µM | IC50 (HepG2): 0.267 µM | IC50 (A549): 2.28 µM | IC50 [4]: 8.23 µM
SMILES: COc1ccc(/C=C/S(=O)(=O)c2cc(OC)c(OC)c(OC)c2)cc1O
Activity (K562 [2]): Active | Activity (K562 [3]): 35.3%

SMILES: COc1cc(S(=O)(=O)/C=C/c2ccc(N(C)C)cc2)cc(OC)c1OC
Activity (K562 [2]): Active | Activity (K562 [3]): Active

SMILES: COc1cc(S(=O)(=O)/C=C/c2ccc(O)c(O)c2)cc(OC)c1OC
Activity (K562 [2]): Active | Activity (K562 [3]): inactive

SMILES: COc1cc(S(=O)(=O)/C=C/c2ccc([N+](=O)[O-])cc2)cc(OC)c1OC
Activity (K562 [2]): Active | Activity (K562 [3]): Active

SMILES: COc1ccc(/C=C/S(=O)(=O)c2cc(OC)c(OC)c(OC)c2)cc1OC
Activity (K562 [2]): Active | Activity (K562 [3]): Active

IC50 (K562 [1]): 0.183 µM | IC50 (HepG2): 0.243 µM | IC50 (A549): 1.2 µM | IC50 [4]: 3.83 µM
SMILES: COc1ccc(/C=C(\Cl)[S+]([O-])c2cc(OC)c(OC)c(OC)c2)cc1O (stereo not given)

SMILES: CC(=O)O[C@H]1C(=O)[C@@]2(C)[C@H]([C@H](OC(=O)c3ccccc3)[C@]3(O)C[C@H](OC(=O)[C@H](O)[C@@H](NC(=O)c4ccccc4)c4ccccc4)C(C)=C1C3(C)C)[C@]1(OC(C)=O)CO[C@@H]1C[C@@H]2O [PACLITAXEL]
inhibition in vivo at 8 mg/kg (H22 [5]): 74.6% | Activity (Mus musculus [6]): Toxic

IC50 (K562 [1]): 0.258 µM | IC50 (HepG2): 0.307 µM | IC50 (A549): 1.46 µM | IC50 [4]: 7.18 µM
SMILES: COc1ccc(/C=C/[S+]([O-])c2cc(OC)c(OC)c(OC)c2)cc1O (stereo not given)

IC50 (K562 [1]): 0.128 µM | IC50 (HepG2): 0.217 µM | IC50 (A549): 0.606 µM | IC50 [4]: 4.25 µM
SMILES: COc1ccc(/C=C/S(=O)(=O)c2cc(OC)c(OC)c(OC)c2)cc1N
Activity (K562 [7]): Dose-dependent effect | Activity (K562 [8]): 53.07% | Activity (K562 [9]): 33.88% | Activity (K562 [10]): 13.05% | Activity (K562 [11]): 47.15% | Activity (K562 [12]): 36.7% | Activity (K562 [13]): 16.15% | Activity (K562 [14]): 39.7% | Activity (K562 [15]): 38.31% | Activity (K562 [16]): 21.99% | Activity (K562 [17]): Dose-dependent effect | Activity (K562 [18]): 17.88% | Activity (K562 [19]): 22.65% | Activity (K562 [20]): 49.29% | Activity (K562 [21]): Dose-dependent effect | Activity (HUVEC [22]): Dose-dependent effect | Activity (HUVEC [23]): Active | inhibition in vivo at 15 mg/kg (H22 [24]): 53.4% | inhibition in vivo at 30 mg/kg (H22 [25]): 65.4% | Activity (Mus musculus [26]): Non-Toxic | TGI (H22 [27]): Dose-dependent effect
